# Measured values as given in PubChem BioAssay AID588627 (Johns Hopkins Ion Channel Center, 2011).
# The whole screen tested about 310,000 compounds, of which about 1,400 (0.45%) were called active.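 How the source made its calls: active means calcium response B-score plate-corrected fluorescence ratio at least 3 library SD, with starting fluorescence B-score inside 5 SD; inactive means the rest.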 For the sample, actives were picked, then their nearest neighbours and some compounds at random.
# Molecular target: Mas-related G-protein coupled receptor member X1 (Homo sapiens) (UniProt Q96LB2)
# Sequence (Q96LB2 whole entry, looked up): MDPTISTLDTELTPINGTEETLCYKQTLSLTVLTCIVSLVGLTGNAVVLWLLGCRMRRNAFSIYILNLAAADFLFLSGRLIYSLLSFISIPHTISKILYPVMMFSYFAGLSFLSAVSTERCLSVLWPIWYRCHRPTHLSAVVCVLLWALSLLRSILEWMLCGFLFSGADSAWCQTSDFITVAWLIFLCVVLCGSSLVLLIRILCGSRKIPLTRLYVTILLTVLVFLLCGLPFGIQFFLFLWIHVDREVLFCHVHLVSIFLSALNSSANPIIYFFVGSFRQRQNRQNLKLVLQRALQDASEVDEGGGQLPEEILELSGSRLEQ
# Assay: MrgX1 activation via calcium signaling – HEK293 cells, Fluo-4 calcium flux, primary screen (AID 588627);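 on B-score: B-score of the peak-minus-trough calcium fluorescence change over baseline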
# Conditions: Fluo-4 calcium fluorescence, agonist mode, at 10 µM; hits give high values
# How it was run: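 Test system: HEK293 cells stably expressing human MrgX1 receptor; Input: fifteen thousand cells per well; Dosing: compound delivered in addition one of three; Schedule: overnight seeding, then 1 h dark dye loading; Technique: Fluo-4 NW calcium fluorescence; Measure: B-scored fluorescence response ratio; Controls: positive and negative controls per plate.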
row,Structure (SMILES),B-score
1,COCOc1cc(O)c(C(=O)/C=C/c2ccc(OCOC)c(OCOC)c2)c(OCOC)c1,inactive
2,CCCCN(C)CCCNC(=O)c1cc(-c2cccs2)nc2ccccc12,inactive
3,COc1cc(CO)ccc1OCC(=O)Nc1cccc2ccccc12,inactive
4,CCCOc1ccc(Cn2ccnc2)cc1[N+](=O)[O-],inactive
5,CC(C)COC(=O)c1ccc(NC(=O)C2C3C=CC(C3)C2C(=O)O)cc1 (centres undefined),inactive
6,O=C(Cc1csc(Nc2nc(=S)[nH]c3ccccc23)n1)NCCCN1CCN(c2cccc(Cl)c2)CC1,inactive
7,Cc1ccc(CS(=O)(=O)CCC(=O)NC2CC2)cc1,inactive
8,COc1ccc(C(=O)NC(=S)NC2CCCCC2)cc1,inactive
9,Cc1ccsc1C1C(C#N)=C(N)OC2=C1C(=O)CC(C)(C)C2 (centres undefined),inactive
10,CCc1cccc(C)c1NC(=O)COC(=O)Cc1ccsc1,inactive
11,COc1ccccc1NC(=O)C1=C(C)Nc2nnnn2C1c1cccc(Br)c1 (centres undefined),inactive
12,CC(=O)OCC(COC(C)=O)OC(C)=O,inactive
13,CCC(C)c1ccc(O)c(/C=N/O)c1 (centres undefined),inactive
14,CS(=O)(=O)c1sc(C(=O)NC(=S)Nc2ccc(OC(F)(F)F)cc2)c2c1C=CCC2,inactive
15,Cc1ccc(CNC(=O)c2c(-c3ccccc3)noc2C)cc1,inactive
16,COc1ccc2c(c1)O/C(=C\c1ccccc1O)C2=O,inactive
17,CCCCn1c(N)c(N(CCOC)C(=O)c2cccc(S(=O)(=O)N3CCCCC3)c2)c(=O)[nH]c1=O,inactive
18,O=C(/C=C/c1ccc(Cl)c([N+](=O)[O-])c1)c1ccc(O)cc1,inactive
19,COC(=O)C1=C(C(=O)c2ccc(C)cc2)C(c2ccccc2)n2nnnc2N1 (centres undefined),inactive
20,CC(=O)N1c2ccccc2N(Cc2ccc([N+](=O)[O-])cc2)C(=O)C1(C)C,inactive
21,CCNc1nc(-c2cc3ccccc3o2)cs1,inactive
22,Cc1ccc(N=C2SCCCN2C(=O)c2cccc(N3C(=O)CCC3=O)c2)cc1Cl,inactive
23,CCS(=O)(=O)n1nc(-c2ccccc2)nc1SCc1ccccc1,27.5 (active)
24,COc1ccc(NC(=O)CC2C(=O)NC3CCCCC3N2C(=O)c2ccc(F)cc2)cc1 (centres undefined),inactive
25,CCCCN1C(=O)/C(=C2/Sc3ccc(Cl)cc3N2CC)SC1=S,34.9 (active)
26,O=C1/C(=C/c2ccc(F)cc2)SC(=S)N1CCCC(=O)N1CCCCC1CCO (centres undefined),inactive

row,Structure (SMILES),B-score
1,COc1ccccc1CCNS(=O)(=O)c1cn(C)nc1C,inactive
2,Cc1nc(N)nc(SCc2ccc([N+](=O)[O-])cc2)c1N,inactive
3,O=C(COC(=O)c1ccc(O)cc1)Nc1nccs1,inactive
4,CNC(=S)N1CCC(NC(=O)C(Cc2ccc(F)cc2)NC(C)=O)CC1 (centres undefined),inactive
5,O=C1C(=O)N(CC2COc3ccccc3O2)c2ccccc21 (centres undefined),56 (active)
6,CS(=O)(=O)N(CC(=O)N1CCCCCC1)c1cccc(Cl)c1Cl,inactive
7,COc1ccc(-n2nc(C(=O)NCC(=O)N3CCC(C(N)=O)CC3)c3ccccc3c2=O)cc1OC,inactive
8,COC(=O)c1ccc(COC(=O)C2CCN(S(=O)(=O)c3c(Cl)cccc3Cl)CC2)o1,28.7 (active)
9,Cc1ccc(-c2ccc(/C=N/NC(=O)CN3CCOCC3)o2)cc1[N+](=O)[O-],inactive
10,O=C(COC(=O)CNS(=O)(=O)c1ccccc1)NC12CC3CC(CC(C3)C1)C2,inactive
11,Cc1cc(C(=O)NNC(=S)Nc2ccccc2C)cs1,inactive
12,O=C(CN1CCC(O)(c2ccccc2)CC1)Nc1ccc2c(c1)OCCO2,inactive
13,CN(C)Cc1ccc(F)cc1Sc1cc(Cl)ccc1Cl,inactive
14,COC(=O)c1ccc(C2C3=C(Nc4nnnn42)c2ccccc2OC3)cc1 (centres undefined),27.7 (active)
15,CN(C)C(=O)N=NC(=O)N(C)C,inactive
16,Cc1ccc(OCC(=O)NC(C)c2ccccc2)cc1C (centres undefined),inactive
17,O=C(Nc1nnc(-c2ccccc2)o1)c1cc(-c2cccs2)nc2ccccc12,26.9 (active)
18,CCCc1ccc(OCC(=O)NNC(=S)NC(=O)c2ccco2)cc1,inactive
19,Cc1ccc(CSCC2Nc3ccc(C(=O)N4CCN(c5ccc(F)cc5)CC4)cc3NC2=O)cc1 (centres undefined),inactive
20,CCCCOc1ccc(CSC(=N)N)cc1[N+](=O)[O-],42.7 (active)
21,CCCCN1C(N)=NC[C@@H]1Cc1ccccc1,inactive
22,Cn1c(N)cc(-c2ccc(F)cc2)c(C#N)c1=O,inactive
23,NC1=NC(=O)C2(COC(c3ccccc3Cl)OC2)S1 (centres undefined),inactive
24,CN(C)c1ccc(CNC(=O)CN2C(=O)COc3ccc(S(=O)(=O)N4CCCC4)cc32)cc1,inactive
25,CC(C)CC(=O)NC(=S)NNC(=O)c1cccc([N+](=O)[O-])c1,70.6 (active)
26,CCCCCOc1ccc(CSC2=NCCN2)cc1[N+](=O)[O-],inactive

row,Structure (SMILES),B-score
1,COc1ccc(C(=O)NC(=S)NNC(=O)c2c(-c3ccccc3)noc2C)cc1,123 (active)
2,CC(C)N(c1ccccc1)c1ncnc(NCCC(=O)O)c1[N+](=O)[O-],inactive
3,Cn1c(Cn2nnc3ccccc32)nnc1SCC(=O)c1ccccc1F,inactive
4,CSCc1nnc(NC(=O)c2ccc(S(=O)(=O)N3CCCCC3C)cc2)o1 (centres undefined),inactive
5,CN(C)/C(=N\OC(=O)c1ccccc1)c1nonc1N,inactive
6,CCOc1c(Nc2cccc(Cl)c2)c(=O)c1=O,inactive
7,CC(C)=CCc1c(O)c(CC=C(C)C)c2occ(-c3ccc(O)cc3)c(=O)c2c1O,29.8 (active)
8,O=C(/C=C/c1cccc([N+](=O)[O-])c1)N1CCN(Cc2ccccc2)CC1,inactive
9,O=C(NC1CCCCC1)c1ccc(-c2ccc(Cl)cc2)o1,inactive
10,Fc1ccc2[nH]c3c(N4CCSCC4)ncnc3c2c1,29.1 (active)
11,CCN(Cc1nc2ccccc2c(=O)[nH]1)Cc1cc(=O)oc2cc(C)c(C)cc12,34.9 (active)
12,O=C1NC(=O)C2C1C(c1ccc([N+](=O)[O-])cc1)=NN2Cc1ccccc1 (centres undefined),42.5 (active)
13,O=C(CSC1=NS(=O)(=O)c2cc(F)ccc2N1)Nc1ccccc1F,inactive
14,O=C(Nc1ccccc1)c1nnsc1S(=O)(=O)c1ccc(Cl)cc1,33.9 (active)
15,O=C1/C(=C/c2ccc(F)cc2)SC(=S)N1NS(=O)(=O)c1ccccc1,27.7 (active)
16,CCCc1[nH]nc2c1C(c1ccc(Br)s1)C(C#N)=C(N)O2 (centres undefined),26.9 (active)
17,CN(C)Cc1c(C#N)c2ccccc2n1C,inactive
18,CC1CCCCC1NC(=O)CN1CCC(O)(c2ccc3c(c2)OCO3)CC1 (centres undefined),inactive
19,Cc1ccc(C(=O)C[n+]2cc(-c3ccccc3)n3c2CCCCC3)cc1,inactive
20,COCCCNc1nc2ccccc2nc1NS(=O)(=O)c1ccc(F)cc1,inactive
21,CC(C)OCCCNC(=O)c1ccc(C2SCC(=O)N2Cc2ccco2)cc1 (centres undefined),inactive
22,CCOC(=O)c1[nH]c2ccccc2c1N=C(C)N(CC)CC,inactive
23,Cc1cc(NC(=O)CSc2nnnn2-c2ccc(F)cc2)no1,inactive
24,CS(=O)(=O)N(CC(=O)N1CCCC1)Cc1ccccc1,inactive
25,CCOc1ccc(C(C)C)cc1S(=O)(=O)n1nc(C)cc1C,inactive
26,CC(C)CCN1NC2(CCC(C)CC2)NC1=S (centres undefined),inactive

row,Structure (SMILES),B-score
1,O=C(NCC(=O)N1CCCC(C(F)(F)F)C1)c1ccccc1F (centres undefined),inactive
2,CCCCN1C(=O)/C(=C/C=C2/C=Cc3ccccc3N2CC)SC1=S,inactive
3,CN(C)c1ccc(/C=C2\NC(=S)N(Cc3ccccc3)C2=O)cc1,49.1 (active)
4,NS(=O)(=O)c1ccc(NC(=O)COC(=O)C2(c3ccc(F)cc3)CCCC2)cc1,inactive
5,CCOC(=O)CCc1c(C)c(C#N)c2[nH]c3ccccc3n2c1=O,inactive
6,CC(C)(C)SCCNC(=O)c1cccc([N+](=O)[O-])c1,inactive
7,CS(=O)(=O)N1CCc2cc(C(=O)Nc3ccccc3Br)ccc21,inactive
8,CC(C)C(=O)NCC(c1cccs1)S(=O)(=O)c1ccc(F)cc1 (centres undefined),inactive
9,COc1cc2c3c(c1)/C(=C1/SC(=S)NC1=O)C(=O)N3C(C)(C)C=C2C,inactive
10,Cc1c(CN2CC[C@@H](N3CCN(c4ccccn4)CC3)[C@H](O)C2)[nH]c2ccc(F)cc12,inactive
11,N=C(N)SCc1cccc2ccccc12,36.5 (active)
12,Cc1ccc(NC2(C#N)C(=O)Nc3ccccc32)cc1 (centres undefined),45 (active)
13,O=C(CC(O)(C(F)(F)F)C(F)(F)F)Nc1ccc(Cl)c(Cl)c1,38.4 (active)
14,C=CCN(C(=O)Nc1ccc2oc(C)nc2c1)c1ccccc1,inactive
15,CCCCCC(=O)NC(=S)NNC(=O)c1ccc([N+](=O)[O-])cc1,inactive
16,C[n+]1ccc(/C=C/c2c[nH]c3ccccc23)cc1,inactive
17,Cc1ccnc(N2CCCC(C(=O)NC3CC3)C2)n1 (centres undefined),inactive
18,Cc1cc(C(=O)CCl)c(C)n1CC1COc2ccccc2O1 (centres undefined),inactive
19,COC1(C2=NCCN2)COc2ccccc2O1 (centres undefined),inactive
20,Cc1nn(CCCC(=O)NCc2ccccc2Cl)c(=O)c2nccn12,inactive
21,O=C(NNC(=S)NCc1ccco1)C(c1ccccc1)c1ccccc1,inactive
22,CCOC(=O)/C=c1\s/c(=C\c2ccc(C#N)cc2)c(=O)n1CC(=O)Nc1cccc(C)c1C,inactive
23,CCCCC(=O)NNC(=S)NC(=O)C(c1ccccc1)c1ccccc1,145 (active)
24,Cc1cccc(-c2nc(Nc3ccc(O)cc3)c3ccccc3n2)c1,inactive
25,O=C1c2ccccc2C(=O)N1c1cccc2ccccc12,inactive
26,COc1ccc(-c2ccnc(SCC(=O)N3CCOCC3)n2)cc1,inactive
